Assay [1] relates to 143B. Description: Cytotoxicity against human thymidine kinase deficient 143B cells after 72 hrs by SRB assay. Type of assay: functional, cell-based. In short, it runs like this:
(§1)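 SRB protein-stain assay. Cells were seeded at about 10,000 per well and grown 24 h to a partial monolayer. They were then exposed for 72 h at 37 °C (5% CO2, 90% RH) to six concentrations: 0.1, 0.2, 1, 2, 10 and 20 µM. Final DMSO was ≤0.1%. Cells were TCA-fixed and stained with 0.4% SRB, and OD was read at 490 nm. Survival was expressed versus untreated cells. Cytarabine served as internal standard, with three experiments.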
In general terms: Sulforhodamine B stains cellular protein and so reports cell mass.

Assay [2] has as its system HepG2. Description: Cytotoxicity against human HepG2 cells after 72 hrs by SRB assay. The class given is functional, cell-based. The following applies: HepG2, 72 h.
Assay [3] relates to HeLa. Description: Cytotoxicity against human HeLa cells after 72 hrs by SRB assay. Type of assay: functional, cell-based. In short, it runs like this: as §1
Assay [4] can be described thus: Cytotoxicity against HDF cells after 72 hrs by SRB assay. The class given is cell-based. Conditions: Homo sapiens.
Assay [5] concerns 143B. Description: Cytotoxicity against human 143B cells after 72 hrs by SRB assay. Type of assay: functional, cell-based. In short, it runs like this: as §1
For assay [6], the system named is MCF7. Description: Cytotoxicity against human MCF7cells after 72 hrs by SRB assay. Conditions: MCF7, 72 h. Type of assay: functional, cell-based.
In a further assay the test system is KB. Description: Cytotoxicity against human KB cells after 72 hrs by SRB assay. The class given is functional, cell-based. In short, it runs like this: as §1
The test system of assay [7] is HeLa. Description: Cytotoxicity against human HeLa cells after 72 hrs in presence of human recombinant cytochrome P450 isoform mixture by SRB assay. The class given is functional, cell-based.
Assay [8] has as its system HepG2. Description: Selectivity index, ratio of IC50 for HDF cells to IC50 for human HepG2 cells. The class given is functional. In short, it runs like this:
(§2)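 SI is calculated as the IC50 in normal human dermal fibroblasts (HDF) divided by the IC50 in the respective cancer line. Both values come from 72 h SRB assays. SD is from three independent experiments.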

The nature of assay [9]: Selectivity index, ratio of IC50 for HDF cells to IC50 for human KB cells. The class given is functional. The method in brief:
as §2

The subject of assay [10] is MCF7. Description: Selectivity index, ratio of IC50 for HDF cells to IC50 for human MCF7 cells. Type of assay: functional. The method in brief: as §2
The subject of assay [11] is HeLa. Description: Selectivity index, ratio of IC50 for HDF cells to IC50 for human HeLa cells. The class given is functional. The method in brief:
as §2

Assay [12] has as its system 143B. Description: Selectivity index, ratio of IC50 for HDF cells to IC50 for human 143B cells. Type of assay: functional. In short, it runs like this:
as §2

A value given as a limit tells only on which side of the number the result lay.

As a reminder, the IC50 is the concentration that gives 50% inhibition. `CC(C)(C)OC(=O)O[C@H]1C[C@H](n2cc(F)c(=O)[nH]c2=O)O[C@@H]1CO`: the IC50 in the assay with 143B [1] was 47 µM; with HepG2 [2], 80.4 µM; with HeLa [3] it was 63.5 µM; in assay [4], more than 100 µM; with 143B [5] it was 18 µM; in the assay with MCF7 [6], 64.2 µM. The compound further gave an IC50 in the assay with KB of 75.9 µM.

Turning to `COC(=O)[C@H](C)NP(=O)(OC[C@H]1O[C@@H](n2cc(F)c(=O)[nH]c2=O)C[C@@H]1OC(=O)OC(C)(C)C)Oc1ccccc1` (stereo partly drawn), the IC50 in the assay on HepG2 [2] is 9.28 µM; in the assay on HeLa [3], 8.34 µM; in [4] it was 17.5 µM; in the assay on MCF7 [6], 6.29 µM; in the assay on KB, 8.34 µM.

As for `CCCNP(=O)(OC[C@H]1O[C@@H](n2cc(F)c(=O)[nH]c2=O)C[C@@H]1O)Oc1ccc(Cl)cc1` (stereo partly drawn), the IC50 in the assay with HeLa [7] came out at 45.9 µM; with HepG2 [2] it was 41.9 µM; in the assay with HeLa [3], 50.2 µM; in assay [4] it was 61 µM; in the assay on MCF7 [6], 27.2 µM; with KB, 50.4 µM.

As to `CNP(=O)(OC[C@H]1O[C@@H](n2cc(F)c(=O)[nH]c2=O)C[C@@H]1OC(=O)OC(C)(C)C)Oc1ccc(Cl)cc1` (stereo partly drawn), the IC50 in the assay with 143B [1] was 13.1 µM; with HepG2 [2], 6.55 µM; in the assay on HeLa [3], 7.27 µM; in assay [4] it was 12.4 µM; with 143B [5] it was 6.72 µM; in the assay with MCF7 [6] it was 8.18 µM. Besides, the IC50 in the assay on KB was found to be 7.28 µM.

Turning to `CNP(=O)(OC[C@H]1O[C@@H](n2cc(F)c(=O)[nH]c2=O)C[C@@H]1O)Oc1ccc(Cl)cc1` (stereo partly drawn), the 50% inhibitory concentration (IC50) with 143B [1] is 12.7 µM; with HepG2 [2], 9.34 µM; in the assay on HeLa [3] it was 5.78 µM; in assay [4] it was 11.8 µM; in the assay on 143B [5], 2.12 µM; in the assay with MCF7 [6], 4.44 µM. The IC50 in the assay with KB is 4.45 µM. The “Ratio IC50” value with HepG2 [8] is recorded as 1.27; in assay [9], 2.66; with MCF7 [10] it was 2.66; with HeLa [11], 2.05; in the assay on 143B [12], 5.58.

Consider `CCNP(=O)(OC[C@H]1O[C@@H](n2cc(F)c(=O)[nH]c2=O)C[C@@H]1O)Oc1ccc(Cl)cc1` (stereo partly drawn), for which the IC50 turned out to be 16 µM in the assay on 143B [1]; 5.39 µM with HepG2 [2]; 8.19 µM with HeLa [3]; 16.3 µM in assay [4]; 2.41 µM in the assay with 143B [5]; 19.4 µM in the assay on MCF7 [6]. The IC50 with KB is 8.21 µM.

With `C#CCNP(=O)(OC[C@H]1O[C@@H](n2cc(F)c(=O)[nH]c2=O)C[C@@H]1O)Oc1ccc(Cl)cc1` (stereo partly drawn), the IC50 in the assay on 143B [1] was 3.9 µM; in the assay on HepG2 [2], 24.5 µM; in the assay on HeLa [3], 10.6 µM; in [4], 31 µM; in the assay with 143B [5], 3.61 µM; in the assay with MCF7 [6], 12 µM. The same compound gave an IC50 in the assay on KB of 25.3 µM.

In the case of `Nc1ccn([C@@H]2O[C@H](CO)[C@@H](O)[C@@H]2O)c(=O)n1` [CYTARABINE], the IC50 amounted to 16.9 µM in the assay on 143B [1], 2.86 µM in the assay with HepG2 [2], 4.99 µM in assay [4] and 2.06 µM in the assay on 143B [5]. Besides, the “Ratio IC50” value in the assay with HepG2 [8] worked out at 1.75; in [9] it was 1.23; in the assay on MCF7 [10] it was 1.31; in the assay with HeLa [11] it was 1.41; in the assay with 143B [12], 2.42.

Turning to `O=c1[nH]c(=O)n([C@H]2C[C@H](O)[C@@H](CO)O2)cc1F` [FLOXURIDINE], the IC50 stood at 14.1 µM in the assay on 143B [1], 8.91 µM with HepG2 [2], 13.1 µM in assay [4] and 6.02 µM in the assay with 143B [5]. In addition, the “Ratio IC50” value with HepG2 [8] is on record as 1.47; in assay [9], 1.5; with MCF7 [10], 1.07; with HeLa [11] it was 2.01; with 143B [12], 2.17.

Regarding `O=c1[nH]cc(F)c(=O)[nH]1` [FLUOROURACIL], the half-maximal inhibitory concentration (IC50) with 143B [1] was found to be 16.3 µM; in the assay on HepG2 [2], 6.6 µM; in [4] it was 7.02 µM; in the assay with 143B [5] it was 13 µM. Moreover, the “Ratio IC50” value in the assay with HepG2 [8] amounted to 1.06; in assay [9], 1.45; with MCF7 [10], 1.08; in the assay with HeLa [11], 1.13; with 143B [12], 0.54.

On to `Oc1ccc(Cl)cc1` [PARACHLOROPHENOL], for which the IC50 with HepG2 [2] was determined as 1700 µM; with HeLa [3] it was 1680 µM; in [4], 1850 µM; in the assay with MCF7 [6] it was 1880 µM; in the assay with KB, 1450 µM.

The values are drawn from ChEMBL document CHEMBL3784993, “Synthesis and anticancer activity of some 5-fluoro-2'-deoxyuridine phosphoramidates” (Bioorg Med Chem, 2016).
